Results pooled from the literature.
Lines come from different studies, so protocols differ.
TYK2 JH1: Non-receptor tyrosine-protein kinase TYK2, JH1 (TYK2, Homo sapiens, UniProt P29597)
TYK2: Non-receptor tyrosine-protein kinase TYK2 (TYK2, Homo sapiens, UniProt P29597)
TYK2 JH2: Non-receptor tyrosine-protein kinase TYK2, JH2 (TYK2, Homo sapiens, UniProt P29597)

| SMILES | target | read-out | mode | method | tested at | measurement | result |
| --- | --- | --- | --- | --- | --- | --- | --- |
| N[C@H]1CCN(c2nccc(-c3cnn4ncccc34)n2)C1 | TYK2 JH1 | cell-free assay |  |  | 1 µM | remaining signal | 76% |
| CC(C)(O)[C@H]1CC[C@H](Nc2ccc3ncc(-c4cccc(C(F)(F)F)c4)n3n2)CC1 | TYK2 | enzyme activity | inhibitor |  | 1 µM | remaining activity | 73.7% |
| O=c1nc(-c2ccccn2)sc2ccccc12 | TYK2 JH2 | binding |  | competition with immobilised ligand | 1 µM | remaining binding | 98% |
| Nc1ncnc2occ(-c3ccc(NC(=O)Nc4cc(C(F)(F)F)ccc4F)cc3)c12 | TYK2 JH1 | cell-free assay | inhibitor |  | 20 µM | remaining signal | 55% |
| Cn1nc(C(=O)NCc2ccc(C(=O)O)cc2)cc1-c1ccc2[nH]ccc2c1 | TYK2 JH2 | cell-free assay |  | competition with immobilised ligand | 0.1 µM | remaining binding | 94% |
| CN(CCCC(F)(F)F)c1nccc(-c2cnn3ncccc23)n1 | TYK2 | binding |  |  | 1 µM | remaining binding | 100% |
| Cc1sc(C(=O)NC2COC2)cc1-n1cc(NC(=O)Nc2c(F)cccc2Cl)cn1 | TYK2 | enzyme activity | inhibitor |  | 10 µM | remaining activity | 114% |
| Cc1cc(NC(=O)c2cccc3cc(-c4cccc5[nH]nc(N)c45)ccc23)ccc1F | TYK2 | enzyme activity | inhibitor |  | 0.1 µM | activity vs control | 94% |
| Cc1ccc(C(=O)NCc2ccsc2)cc1C#Cc1cn(C(C)C)c2ncnc(N)c12 | TYK2 | enzyme activity | inhibitor |  | 1 µM | activity vs control | 49% |
| CN(c1nccc(-c2cnn3ncccc23)n1)C1CC1 | TYK2 JH1 | cell-free assay |  |  | 1 µM | remaining signal | 100% |
| O=C(NCc1ncc(C(F)(F)F)cc1Cl)c1ccc2c(c1)C1(CCS(=O)(=O)CC1)[C@H](C1CC1)N2S(=O)(=O)c1ccc(F)cc1 | TYK2 JH2 | cell-free assay |  | competition with immobilised ligand | 1 µM | remaining binding | 79% |
| CC(C)(C)c1nc(-c2cccc(NS(=O)(=O)c3c(F)cccc3F)c2F)c(-c2ccnc(N)n2)s1 | TYK2 | enzyme activity | inhibitor | radiometric | 1 µM | remaining activity | 96% |
| N#CCCc1ccc2c(c1)-c1[nH]c3ccc([N+](=O)[O-])cc3c1CC(=O)N2 | TYK2 | cell-free assay |  |  | 0.5 µM | remaining signal | 48.1% |
| CCOC(=O)c1cc2cc(-c3cc(C(=O)NCc4ccc(C(=O)O)cc4)nn3C)ccc2[nH]1 | TYK2 JH1 | cell-free assay |  | competition with immobilised ligand | 0.1 µM | remaining binding | 90% |
| CCN(CC)CCNC(=O)c1c(C)[nH]c(/C=C2\C(=O)Nc3ccc(F)cc32)c1C | TYK2 | cell-free assay |  |  | 0.5 µM | remaining signal | 52.6% |
| COc1cc2nccc(Oc3ccc(NC(=O)c4c5n(n(-c6ccc(F)cc6)c4=O)CCCC5)cc3)c2cc1OC | TYK2 | enzyme activity | inhibitor |  | 0.1 µM | inhibition | -28% |
| CCC(=N\O)/C(C)=C/c1ccc(F)cc1 | TYK2 JH2 | cell-free assay |  | competition with immobilised ligand | 1 µM | remaining binding | 73% |
| Oc1cccc(-c2nc(N3CCOCC3)c3oc4ncccc4c3n2)c1 | TYK2 | cell-free assay |  |  | 0.5 µM | remaining signal | 73.6% |
| CS(=O)(=O)Nc1cccc(-c2csc(NC(=O)CSc3nc4nccnc4c(=O)n3CCc3ccccc3)n2)c1 | TYK2 | enzyme activity | inhibitor |  | 10 µM | inhibition | -1% |
| CCC(=O)N[C@@H]1CC[C@H](C(=O)N(C)c2ccc(-c3nc4ccccc4o3)cc2)C1 | TYK2 JH2 | cell-free assay |  | competition with immobilised ligand | 1 µM | remaining binding | 100% |
| Cc1ccc(NC(=O)c2ccc(C)c(C(F)(F)F)c2)cc1C#Cc1nn(C2CCC(O)CC2)c2ncnc(N)c12 (stereo not shown) | TYK2 | cell-free assay |  |  | 10 µM | remaining signal | 36% |
| Cc1cnn2ncc(-c3ccnc(N(C)C)n3)c2c1 | TYK2 | binding |  |  | 1 µM | remaining binding | 32% |
| c1ccc(N2CCN(Cc3nc4ccccc4[nH]3)CC2)nc1 | TYK2 JH2 | binding |  | competition with immobilised ligand | 1 µM | remaining binding | 100% |
| CN(C)c1nccc(-c2cnc3ncccn23)n1 | TYK2 JH1 | cell-free assay |  | competition with immobilised ligand | 1 µM | remaining binding | 83% |
| COc1cc2ncnc(Nc3ccc(Oc4ccccc4)cc3C)c2cc1OC | TYK2 | enzyme activity | inhibitor |  | 1 µM | inhibition | 7% |
| O=C1Nc2ccc(Cl)cc2C1=Cc1cc(Cl)c(O)c(Cl)c1 | TYK2 | cell-free assay |  |  | 0.5 µM | remaining signal | 26.9% |
| CC1=C(C#N)[C@@H](c2ccc3[nH]nc(C)c3c2)C(C#N)=C(c2ccc(Cl)cc2)N1 | TYK2 JH1 | cell-free assay |  | competition with immobilised ligand | 1 µM | remaining binding | 73.1% |
| C[C@H]1CCN(c2nccc(-c3cnn4ncccc34)n2)C1 | TYK2 | binding |  |  | 1 µM | remaining binding | 51% |
